Measurements taken from PMC11408689 (Nature Communications, 2024).
Positions count from the first letter of the chain named. Where “and” joins values, the source holds several entries; their conditions need not be identical. Identical values can stand only once. Entries after “also recorded” stand apart in the source; their conditions may differ. Starred links: 1 amine or outer side, 2 acyl side, 3 side chain; linkers in the order of their positions; H or OH if unused. Positions of bridges follow the written chain, without caps; N, C: chain ends. Non-standard residues stand in square brackets, D forms with d. Ala(13C3,15N) = 13C3,15N-labelled alanine, [13CH3][13C@H]([15NH][*:1])[13C](=O)[*:2]

Experiments:
[1] = test system: nucleus-localized ATF6; assay: UPR marker nucleus-localized ATF6 in TH-positive neurons after MPP+ injury; type: cell-based, rat
Method in brief: (§1)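 Rat primary mesencephalic neurons were pretreated with test compound (PBS stock diluted in medium) from 4 h before injury. They were then exposed on DIV6 to 4 µM MPP+ for 48 h, six wells per condition. Fixed cells were double-stained for TH plus phospho-IRE1α, ATF4 or ATF6, with Hoechst nuclear counterstain. Twenty 10x images per well were analysed automatically for TH/phospho-IRE1α overlap or stained nuclei in TH+ cells. Results are % vs control; one-way ANOVA with Dunnett's test.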

[2] = test system: phosphorylated IRE1α; assay: UPR marker phospho-IRE1α in TH-positive neurons after MPP+ injury; type: cell-based, rat; conditions: for UPR modulating effect on IRE1α pathway: compared to wild-type C-CDNF
Method in brief: as §1

[3] = test system: nucleus-localized ATF4; assay: UPR marker nucleus-localized ATF4 in TH-positive neurons after MPP+ injury; type: cell-based, rat; conditions: for UPR modulating effect on PERK/ATF4 pathway: compared to wild-type C-CDNF
Method in brief: as §1

[4] = target: T1, GRP78-NBD (Homo sapiens, UniProt P11021); assay: SEC-SAXS of GRP78-NBD and its complexes with CDNF or C-CDNF; type: binding
Method in brief: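 Recombinant human proteins expressed in E. coli: CDNF in T7 Shuffle Express (to keep disulfides), GRP78-NBD in BL21 Star (DE3). In-line SEC-SAXS used 10 μl at ~10 mg/ml on Superdex 200 Increase at 0.35 ml/min and 20 °C, in PBS pH 7.2 with 1.5% glycerol. Data were collected at EMBL P12 (Pilatus 6M) in a 1 mm quartz capillary.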

[5] = test system: α-synuclein (aSyn) aggregates in dopamine neurons; assay: α-synuclein; type: cell-based, rat
Method in brief: (§2)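 Rat primary mesencephalic neurons were used. On DIV6, medium (Neurobasal, B27, BDNF, GDNF) was replaced with medium containing 4 µM MPP+ for 48 h. Test compound, from PBS stocks diluted in medium, was added 4 h before MPP+. Six wells per condition; fixed, then immunostained for TH and α-synuclein. Twenty 10x images per well, automated count of TH+ neurons and TH/aSyn overlap area. Reported as % of untreated control; one-way ANOVA with Dunnett's test.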

[6] = test system: TH-positive dopamine neurons (rat primary mesencephalic neurons); type: cell-based; conditions: for neuroprotective activity: any of the tested concentrations
Method in brief: as §2

[7] = target: T1, GRP78-NBD; assay: Spectral shift binding assay; conditions: ligand up to 100 μM; 25 °C
Method in brief: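 Tag-free GRP78-NBD (His-tagged, expressed in E. coli BL21 Star (DE3), cobalt-affinity purified, TEV-cleaved, SEC-polished) labelled with NT-650-NHS, held at 10 nM. Ligand serial dilutions were made in PBS pH 7.2 with 0.05% Tween 20, giving 100 μM to 3.05 nM final. Read on Monolith X at 25 °C, 100% LED, as the 670/650 nm ratio. Amplitude is the unbound-to-bound plateau difference.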

[8] = test system: GRP78-NBD; conditions: crystal structure; cited from earlier work
[9] = target: T1, GRP78-NBD; assay: 2D 1H-13C HSQC NMR titration of 13C/15N-Ala labeled C-CDNF with GRP78-NBD; type: binding; conditions: GRP78-NBD 0-65 µM
[10] = MPP+ injury, 4 µM, 48 h, p < 0.0001 vs control
[11] = SEC-SAXS, PBS pH 7.2, 1.5% glycerol, 20 °C

T1 sequence (P11021 26-382): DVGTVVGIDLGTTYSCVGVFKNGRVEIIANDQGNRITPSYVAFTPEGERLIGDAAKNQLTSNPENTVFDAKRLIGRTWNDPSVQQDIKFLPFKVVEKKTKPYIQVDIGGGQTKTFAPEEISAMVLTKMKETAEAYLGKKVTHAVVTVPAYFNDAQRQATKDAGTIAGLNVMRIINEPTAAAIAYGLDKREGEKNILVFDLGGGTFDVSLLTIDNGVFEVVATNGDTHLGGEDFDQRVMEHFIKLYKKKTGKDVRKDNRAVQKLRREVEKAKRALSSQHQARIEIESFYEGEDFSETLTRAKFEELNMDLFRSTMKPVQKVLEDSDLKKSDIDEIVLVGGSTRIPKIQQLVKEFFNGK

C[n+]1ccc(-c2ccccc2)cc1 [MPP^+, 1-methyl-4-phenyl-pyrididium, reference compound]
increase of nucleus-localized ATF6 from control cells [1, 10]: 79.5 ± 6.2 | increase of S724 phosphorylated IRE1α from control cells [2, 10]: 81.0 ± 5.0% | increase of nucleus-localized ATF4 from control cells [3, 10]: 42.1 ± 6.1

CDNF: Cerebral dopamine neurotrophic factor, CDNFWT (aa 25-187), expressed in E. coli
complex formation with GRP78-NBD ([4]; shift of SEC-SAXS elution peak to earlier elution, excess ligand): formed a complex with GRP78-NBD

GRP78-NBD: nucleotide-binding domain of GRP78 (aa 26-382), expressed in E. coli
Dmax (PDDF/P(r) analysis) [4, 11]: 6.5 nm and 6.5 ± 0.2 nm | Rg (Guinier Analysis) [4, 11]: 2.2 nm and 2.2 ± 0.1 nm | Envelope volume (ab initio modeling, Dammif) ([4]; from SEC-SAXS data): 83 nm^3

B1: C-CDNF-MT1 (protein)
peptide: KYEKTLDLASVDLRKMRVAELKQILHSWGEECRACAAATDYVNLIQELAPKYAATHPKTEL
modifications: disulfide 32-35
maximal reduction of aSyn aggregation from MPP+ model effect ([5]; maximal effect over tested concentrations (5-500 nM), p = 0.4382): 21.2 ± 5.9% | neuroprotective activity ([6]; MPP+ 48 h): did not show any neuroprotective activity | maximal increase of dopamine neuron survival from MPP+ model effect ([6]; maximal effect over tested concentrations (5-500 nM), p = 0.9771): 13.6 ± 6.7% | UPR modulating effect on IRE1α pathway [2]: nearly completely lost the UPR modulating effect | binding to GRP78-NBD (spectral shift), in words [7]: do not bind to GRP78-NBD | UPR modulating effect on PERK/ATF4 pathway [3]: nearly completely lost the UPR modulating effect

B2: C-CDNF-MT2: C-CDNF mutant E156/157/163A (peptide)
peptide: B1 peptide with E30A, E31A, A38K
modifications: disulfide 32-35
activity in neuroprotection or aSyn aggregation ([5]; all three tested concentrations, compared to wild-type C-CDNF): very low activity in neuroprotection or aSyn aggregation | neuroprotective activity ([6]; MPP+ 48 h): did not show any neuroprotective activity | UPR modulating effect on IRE1α pathway [2]: nearly completely lost the UPR modulating effect | binding to GRP78-NBD (spectral shift), in words [7]: do not bind to GRP78-NBD | UPR modulating effect on PERK/ATF4 pathway [3]: nearly completely lost the UPR modulating effect

B3: C-CDNF-MT3 (protein)
chain: B1 peptide with R33A, A37E
modifications: disulfide 32-35
reduction in aSyn aggregation, change from MPP+ model effect ([5]; 500 nM, MPP+ 48 h, p = 0.0073): −42.1 ± 7.7% | ATF6 pathway modulating activity ([1]; 5-500 nM): dose-dependent effect | increase of dopamine neuron survival from MPP+ model effect ([6]; 500 nM, MPP+ 48 h, p = 0.0878): 40.3 ± 8.4% | neuroprotective activity ([6]; MPP+ 48 h): reduced potency in the neuroprotection assay | decrease in phospho-IRE1α ([2]; 500 nM, p = 0.0003): 67.2 ± 6.0% | UPR modulating activity ([2]; 5 and 50 nM): loss of UPR modulating activity | binding to GRP78-NBD (spectral shift), in words [7]: impaired binding to GRP78-NBD; also recorded: weak binding to GRP78-NBD | decrease in nuclear ATF4 ([3]; 500 nM, p = 0.0498): 55.3 ± 8.2%

B4: MANF: mesencephalic astrocyte-derived neurotrophic factor (protein, UniProt P55145 25-182, looked up)
Mesencephalic …: LRPGDCEVCISYLGRFYQDLKDRDVTFSPATIENELIKFCREARGKENRLCYYIGATDDAATKIINEVSKPLAHHIPVEKICEKLKKKDSQICELKYDKQIDLSTVDLKKLRVKELKKILDDWGETCKGCAEKSDYIRKINELMPKYAPKAASARTDL
binding to GRP78 nucleotide-binding domain [8]: binds to the regulatory, nucleotide-binding domain of GRP78 via its C-terminal domain

B5: ^13C/^15N-Ala-labeled C-CDNF: C-CDNF with labeled alanine residues A135, A145, A162, A175, A179, A180 (peptide)
peptide: KYEKTLDL[Ala(13C3,15N)]SVDLRKMRV[Ala(13C3,15N)]ELKQILHSWGEECRAC[Ala(13C3,15N)]EKTDYVNLIQEL[Ala(13C3,15N)]PKY[Ala(13C3,15N)][Ala(13C3,15N)]THPKTEL
modifications: disulfide 32-35
effect of GRP78-NBD titration on Ala methyl groups [9]: The three well-resolved methyl groups of A145, A162 and A175 are clearly affected; also recorded: A179 and A180 do not display any clear effects
